Data taken from article PMC6587326 (Obesity Science & Practice, 2019).

Tests used:
[1] = Insulin absorption upon s.c. neck dosing in HFD and LFD rats; format: in vivo, Male Sprague Dawley rats; settings: 12 nmol, HFD n = 22, LFD n = 10, p < 0.01
Procedure, shortened: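 Rats aged 33–34 weeks, fed a high-fat (60% fat to 22 weeks, then 45%) or low-fat (10% fat) diet from weaning, received 12 nmol test insulin (20 μL) s.c. in the neck. Sublingual-vein blood was drawn at 5, 15 and 60 min, and plasma levels were measured by luminescent oxygen channelling immunoassay. Each rat was dosed five times; mean ± SEM.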

[2] = format: in vivo, Male Sprague Dawley rats; settings: anaesthetized rats, s.c. 20 μL insulin aspart/iomeprol 80/20; p < 0.001
Procedure, shortened: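 Male rats on a high-fat diet (60% fat from weaning to 22 weeks, then 45%) or a low-fat diet (10% fat), aged 36–38 weeks, were isoflurane-anaesthetized. They received 20 μL test insulin mixed 80/20 with iomeprol s.c. in the neck or flank. μCT scans ran to 13 min (neck) or 17 min (flank). Tail blood was taken at 5 and 15 min and measured by luminescent oxygen channelling immunoassay. Three (neck) or four (flank) repeats per rat; mean ± SEM.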

insulin aspart
area under the curve (AUC0–60 min), HFD compared with LFD group [1]: reduced | mean insulin concentration at 5 and 15 min, flank compared with neck dosing [2]: significantly lower
